Screens deposited in PubChem by Johns Hopkins Ion Channel Center.
A selection: hits, their analogues and other compounds. The true share with any hit is near 3.7%.
Kir21 block: blocks the mouse Kir2.1 inward-rectifier potassium channel | AID 1672 | B-score at 10 µM | P35561 | HEK293-Kir2.1, FluxOR thallium flux fluorescence; active compounds read low | 310,000 tested, 0.85% active;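 active = fluorescence ratio B-score at or below minus 3 SD of library scores, with starting-brightness B-score within 2 SD, cut at about -4.2 in these data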;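 also: channel flux triggered by added potassium and thallium sulfate stimulus; B-score of peak minus minimum fluorescence over baseline after thallium stimulus; more negative B-score means stronger Kir2.1 block with less thallium influx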
KCNQ1 block: human KCNQ1 channel inhibition; 310,000 tested, 1.3% active; CHO-K1 KCNQ1, FluxOR thallium flux fluorescence; active compounds read high; P51787; B-score at 10 µM;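 active = compounds whose thallium flux B-score, printed positive for inhibition, exceeds three library SD while starting fluorescence stays within three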;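 also: channel opened by potassium depolarization with thallium stimulus after 20 min compound exposure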
KCNK3 inh: human KCNK3 channel inhibition, primary screen | O14649 | 340,000 tested, 0.84% active | B-score at 10 µM | CHO-KCNK3 thallium flux, FluxOR fluorescence; active compounds read low | AID 602410;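 active = B-score under library mean minus 4 SD, starting fluorescence ratio at most library mean plus 5 SD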;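 also: more negative B-score means stronger inhibition of thallium flux through KCNK3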
KCNK9 block: inhibitors of human KCNK9 two-pore domain potassium channel; Q9NPC2; HEK293 KCNK9, FluxOR thallium flux fluorescence; active compounds read low; B-score at 10 µM; 310,000 tested, 1.2% active; AID 488922;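 active = ratio B-score over 3 SD below the library mean, with starting fluorescence within 5 SD of its mean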;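 also: negative B-score means less thallium flux so channel inhibition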
KCNQ1 act: potentiates or activates the human KCNQ1 potassium channel; P51787; CHO-K1 KCNQ1, thallium flux FluxOR fluorescence; active compounds read high; B-score at 10 µM; 310,000 tested, 0.35% active;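 active = fluorescence ratio B-score, a plate-corrected score, at least three library SD, with initial intensity B-score within 5 SD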
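Assay system: stable KCNQ1 CHO-K1 line; medium: assay buffer, equal DMSO in all wells; timing: 90 min dye loading and 20 min compound exposure, both at room temperature; technique: kinetic FluxOR thallium fluorescence, 10-s 1-Hz baseline, 110-s post-stimulus read; read-out basis: B score of baseline-normalized fluorescence ratio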
hERG protect: shields human hERG channel from block by proarrhythmic agents; Q12809; AID 1511; CHO-hERG, FluxOR thallium flux, dofetilide IC70 present; 310,000 tested, 0.51% active; activation (rescue from dofetilide block), less the hit threshold, % at 10 µM;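 active = activation above the mean of controls blocked by dofetilide plus 5 SD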;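 also: thallium influx through hERG after potassium depolarization seen as dye fluorescence rise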
KCNK3 confirm: confirmation of human KCNK3 two-pore domain potassium channel inhibitors; shares compounds with KCNK3 inh; CHO-KCNK3 thallium flux, FluxOR fluorescence; 0% buffer, 100% carvedilol maximal block; ratio percent of control, % at 10 µM; 2,400 tested, 99% active;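 active = ratio percent of control, averaged over triplicates, above buffer control mean plus 5 SD, cut at about 64% in these data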;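 also: ratio is the fluorescence rise from min to max over baseline after thallium stimulus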
KCNK3 noninduced: counter-screen for KCNK3 inhibitors: effect in non-induced cells; shares compounds with KCNK3 inh; non-induced KCNK3 parental cells, FluxOR thallium flux; active compounds read low; thallium flux ratio (lower = more inhibition) at 10 µM; 2,400 tested, 40% active;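 active = thallium flux ratio, averaged over three wells, more than 5 SD below the buffer control mean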;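 also: host cells are CHO cells without KCNK3 induction; ratio is peak minus trough fluorescence over baseline then normalized to buffer controls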
* hit, by the source's call; i = inactive; . = no result shown.

SMILES | Kir21 block | KCNQ1 block | KCNK3 inh | KCNK9 block | KCNQ1 act | hERG protect | KCNK3 confirm | KCNK3 noninduced
O=C(O)C1C2C=CC(C2)C1C(=O)NCc1ccc2c(c1)OCO2 (centres undefined) | -0.58 | i | -8.9* | i | i | -1 | 90* | i
CC1=C(C(=O)Nc2cccc(C(=O)NCc3ccc(F)cc3)c2)SCCO1 | -0.65 | i | -9* | i | i | -9 | 84* | i
COC(=O)N/N=C/c1cc(N=Nc2ccccc2)ccc1O | 0.58 | i | -11* | -7.2* | i | -22 | 109* | 0.15*
O=S(=O)(/N=C(\Sc1ccc(Cl)cc1)c1ccccc1)c1ccccc1 | -2.1 | i | i | i | i | -23 | . | .
CCOc1cc(/C=C2\C(=O)ON=C2c2ccccc2)cc(Br)c1O | -7.3* | 6* | -8.8* | i | i | -32 | 135* | 0.098*
O=C(NCCc1ccccc1)/C(=C\c1ccccc1)NC(=O)c1ccco1 | 0.1 | i | i | i | i | -13 | . | .
COc1ccccc1NC(=O)C(C)N(C)Cc1ccc(Cl)s1 (centres undefined) | -0.94 | i | i | -6.9* | i | -8 | 107* | 0.16*
O=C(CC(c1ccccc1)c1ccccc1)Nc1ccc(Cl)cn1 | 0.22 | i | -8.9* | i | i | -4 | 109* | i
O=C(CCNC(=O)c1ccco1)Nc1ccc(F)c(Cl)c1 | -0.37 | i | i | i | i | -3 | . | .
O=C(N/C=C/c1ccco1)Nc1cccc(Cl)c1 | -1.1 | 6* | -9.3* | i | i | -13 | 94* | 0.14*
Cc1ccc(-c2nn(-c3ccccc3)cc2CO)cc1 | -0.54 | i | i | i | i | -15 | . | .
COC(=O)CN1C(=O)COc2ccc(S(=O)(=O)NCc3ccccc3)cc21 | -0.57 | i | i | i | i | -6 | . | .
COc1ccc(C)cc1NC(=O)CSc1nnc(COc2ccccc2)n1Cc1ccco1 | 0.26 | i | i | i | i | -15 | . | .
O=C(NC(=S)Nc1ccc(N2CCOCC2)cc1)c1cccs1 | -0.53 | i | i | i | i | 0 | . | .
CCOC(=O)c1c(NC(=O)C(=O)N/N=C/c2ccc(OCC)cc2)sc2c1CCCCC2 | -0.85 | i | i | i | i | -10 | . | .
Cc1nn(-c2ccccn2)c2c1C(c1ccsc1)C1=C(CCCC1=O)N2 (centres undefined) | -0.01 | i | i | i | i | -5 | . | .
COC(=O)c1ccc(Oc2ccc(S(=O)(=O)N3CCCCC3)cc2N)cc1 | 2.9 | i | i | i | i | -4 | . | .
C#CCN1C(C)=C(C(=O)OC)C(c2cccc([N+](=O)[O-])c2)C(C(=O)OCC)=C1C (centres undefined) | . | . | -12* | . | . | . | 109* | i
Cc1cc(C)c(S(C)(=O)=O)c(S(=O)(=O)c2ccc(Cl)cc2)n1 | 0.17 | i | i | i | i | -6 | . | .
Cn1c(O)c(N=NC(=O)C2COc3ccccc3O2)c2ccccc21 (centres undefined) | 0.25 | i | i | i | i | -6 | . | .
COc1cccc(CN2CCNC(=O)C2CC(=O)NCC(C)(C)N2CCOCC2)c1OC (centres undefined) | 0.99 | i | i | i | i | -3 | . | .
CCCOc1ccc2c(c1)C(=NN=C(N)N)c1cc(OCCC)ccc1-2 | 1.4 | i | i | i | i | -9 | . | .
O=C(Cc1cccs1)Nc1cccc(-c2nc3ccccc3o2)c1 | -2.7 | i | -8.8* | i | i | -5 | 133* | 0.14*
O=C(COC(=O)CNC(=O)c1ccccc1Cl)Nc1cc(C(F)(F)F)ccc1Cl | . | . | i | . | . | . | . | .
COc1ccc2[nH]c3c(N4CCC(O)(c5cccc(C(F)(F)F)c5)CC4)ncnc3c2c1 | -0.18 | i | -12* | i | i | -16 | 122* | 0.15*
